The values that follow come from ChEMBL document CHEMBL1125809, “Preparation and anticonvulsant activity of a series of functionalized alpha-heteroatom-substituted amino acids” (J Med Chem, 1991).

The subject of series [1] is Mus musculus. Description: Concentration required to prevent seizures upon intraperitoneal administration in mice in MES (maximal electroshock seizure) test. It is filed as functional. In a few lines: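 Male CF-1 mice dosed ip with compound in 30% PEG 400 (one compound in acacia). Pilot groups of 4 mice per dose tested at 0.5, 1 and 4 h for protection against maximal electroshock seizures.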

Series [2] in a line: (§1) Neurotoxic dose (TD50) from horizontal screen in mice. The class given is toxicity, organism-based. As to conditions: mouse, in vivo. The method in brief:
(§2)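 Male CF-1 mice, ip dosing in 30% PEG 400 unless otherwise noted. Trained mice are placed on a 13 × 13 cm no. 4 mesh wire screen on a vertical rod, which is rotated 180°. Impairment is scored as failure to climb to the top within 1 min. TD50 comes from a dose-response at the time of peak anticonvulsant activity, with 3–4 doses and 12 mice/dose. Some entries used the rotorod instead.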

For series [3], the species on record is Mus musculus. The description is as §1. It is filed as toxicity, organism-based. As to conditions: in vivo. In a few lines: as §2
Where [4] appears, read: Mus musculus, ip, read-out: ED50.

By ED50 is commonly meant the midpoint of the dose-response relation. For orientation: TD50 means the 50% point of the dose-response relation for the toxic effect studied. Lower therefore signals greater toxicity.

Molecules are shown by their SMILES. Values joined by “and” are separate entries in the source; they are usually repeats but may differ in a detail not shown here. Equal values may be shown once.

Regarding `CC(=O)NC(C(=O)NCc1ccccc1)N(C)C` (stereo unspecified), in series [1] (setting [4]), the ED50 came out at 45.3 mg/kg.

In series [2], `CC(=O)NC(C(=O)NCc1ccccc1)c1ccco1` (stereo unspecified) registered a TD50 of 40 mg/kg.

`CON(C)C(NC(C)=O)C(=O)NCc1ccccc1` (stereo unspecified) came in with a TD50 in series [2] of 50.5 mg/kg. Further, the ED50 in series [1] (setting [4]) was found to be 6.7 mg/kg.

Consider `CCOC(NC(C)=O)C(=O)NCc1ccccc1` (stereo unspecified), for which the TD50 in series [2] is above 112 mg/kg. Further, the ED50 in series [1] (setting [4]) was 62 mg/kg.

Regarding `CC(=O)NC(O)C(=O)NCc1ccccc1` (stereo unspecified), the ED50 in series [1] (setting [4]) was found to be 80.1 mg/kg.

As for `CC(=O)NC(C(=O)NCc1ccccc1)N1CCCO1` (stereo unspecified), the ED50 in series [1] (setting [4]) is 31.4 mg/kg.

Regarding `CC(=O)NC(C(=O)NCc1ccccc1)[N+](C)(C)C.F[B-](F)(F)F` (stereo unspecified), the 50% effective dose (ED50) in series [1] (setting [4]) is above 100 mg/kg.

`CC(=O)NC(C(=O)NCc1ccccc1)N(C)O` (stereo unspecified): in series [1] (setting [4]), the ED50 was found to be 30 mg/kg.

Take `CC(=O)NC(N)C(=O)NCc1ccccc1` (stereo unspecified): the ED50 in series [1] (setting [4]) is 65.1 mg/kg.

`CC(=O)NC(NNC(=O)OCc1ccccc1)C(=O)NCc1ccccc1` (stereo unspecified): in series [1] (setting [4]), the ED50 amounted to 55.6 mg/kg.

Turning to `CC(=O)NC(NNc1ccccc1)C(=O)NCc1ccccc1` (stereo unspecified), the ED50 in series [1] (setting [4]) is 100 mg/kg.

As to `CC(=O)NC(NC(=O)C(F)(F)F)C(=O)NCc1ccccc1` (stereo unspecified), the ED50 in series [1] (setting [4]) was above 300 mg/kg.

As to `CC(=O)NC(NC(C)=O)C(=O)NCc1ccccc1`, the median effective dose (ED50) in series [1] was <300 mg/kg and >100 mg/kg.

Regarding `CC(=O)NC(Oc1ccccc1)C(=O)NCc1ccccc1` (stereo unspecified), the median effective dose (ED50) in series [1] (setting [4]) was above 100 mg/kg.

Regarding `CC(=O)NC(NO)C(=O)NCc1ccccc1` (stereo unspecified), the ED50 in series [1] (setting [4]) came out at 100 mg/kg.

`CC(=O)NC(Nc1cc[nH]n1)C(=O)NCc1ccccc1` (stereo unspecified): the ED50 in series [1] (setting [4]) amounted to 100 mg/kg.

Regarding `CC(=O)NC(Sc1ccccc1)C(=O)NCc1ccccc1` (stereo unspecified), the ED50 in series [1] (setting [4]) was above 300 mg/kg.

Consider `CCS(=O)(=O)C(NC(C)=O)C(=O)NCc1ccccc1` (stereo unspecified), for which the ED50 in series [1] (setting [4]) is above 100 mg/kg.

Consider `CSC(NC(C)=O)C(=O)NCc1ccccc1` (stereo unspecified), for which the ED50 in series [1] (setting [4]) was above 100 mg/kg.

Regarding `CC[S+]([O-])C(NC(C)=O)C(=O)NCc1ccccc1` (stereo unspecified), the ED50 in series [1] (setting [4]) was above 100 mg/kg.

In the case of `CC(=O)NC(Nc1ccccc1)C(=O)NCc1ccccc1` (stereo unspecified), the ED50 in series [1] (setting [4]) is above 300 mg/kg.

Turning to `COC(NC(C)=O)C(=O)NCc1ccccc1` (stereo unspecified), the TD50 in series [3] was > 100 mg/kg and < 300 mg/kg.

In turn, `CONC(NC(C)=O)C(=O)NCc1ccccc1` (stereo unspecified) gave a TD50 in series [2] of 46 mg/kg. Besides, in series [1] (setting [4]), the 50% effective dose (ED50) worked out at 6.2 mg/kg.
